ChEMBL document CHEMBL2163237, “Molecular determinants of selectivity and efficacy at the dopamine D3 receptor” (J Med Chem, 2012)

Tests used:
Homo sapiens = species on record: Homo sapiens; test: Selectivity ratio of Ki for human D2L receptor to Ki for human D3 receptor
D(2) dopamine receptor = D(2) dopamine receptor (Homo sapiens, UniProt P14416); test: Displacement of [125I]IABN from human D2L receptor expressed in HEK293 cells after 60 mins by gamma counting analysis; assay type: cell-based
Procedure, shortened: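 Competitor spanned 5 orders of magnitude. Filtration with cold wash, then gamma counting. Single-site IC50 converted to Ki by Cheng-Prusoff. Mean of ≥3 independent experiments.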

D(3) dopamine receptor [1] = target: T1, D(3) dopamine receptor (Homo sapiens, UniProt P35462); test: Displacement of [125I]IABN from human D3 receptor expressed in HEK293 cells after 60 mins by gamma counting analysis; assay type: cell-based
Procedure, shortened: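 Competitor spanned 5 orders of magnitude. Nonspecific binding defined with 15 µM (+)-butaclamol. Filtration with cold wash, then gamma counting. Single-site IC50 converted to Ki by Cheng-Prusoff. Mean of ≥3 independent experiments.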

D(3) dopamine receptor [2] = target: T1, D(3) dopamine receptor; test: Partial agonist activity at human D3 receptor expressed in HEK293T cells coexpressing GalphaoA-91-Rluc8 and mVenus-Gbeta1gamma2 after 2 mins by bioluminescence resonance energy transfer assay relative to dopamine; assay type: functional, cell-based; settings: HEK-293T
Procedure, shortened: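 Human D3R transiently co-transfected (PEI) into HEK-293T cells with GαoA-RLuc8 and split-mVenus Gβ1/Gγ2; assayed ~48 h post-transfection. Cells in PBS/0.1% glucose at room temperature (40 µg protein/well), coelenterazine h 5 µM for 8 min, ligand for 2 min; BRET1 ratio 510–540/485 nm.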

Chain of D(2) dopamine receptor (P14416 whole entry): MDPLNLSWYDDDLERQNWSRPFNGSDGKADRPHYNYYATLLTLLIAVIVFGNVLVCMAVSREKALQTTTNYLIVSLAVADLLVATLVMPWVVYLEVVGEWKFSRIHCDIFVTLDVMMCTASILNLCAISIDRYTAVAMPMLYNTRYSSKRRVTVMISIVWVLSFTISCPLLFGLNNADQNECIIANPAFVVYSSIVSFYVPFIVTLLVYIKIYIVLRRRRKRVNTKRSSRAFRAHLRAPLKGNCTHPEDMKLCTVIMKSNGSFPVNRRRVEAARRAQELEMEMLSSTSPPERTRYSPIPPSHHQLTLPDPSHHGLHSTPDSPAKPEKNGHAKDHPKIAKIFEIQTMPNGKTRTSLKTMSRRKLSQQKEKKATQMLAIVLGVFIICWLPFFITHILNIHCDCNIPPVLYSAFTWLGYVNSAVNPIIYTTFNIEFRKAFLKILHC
T1 sequence (P35462 whole entry): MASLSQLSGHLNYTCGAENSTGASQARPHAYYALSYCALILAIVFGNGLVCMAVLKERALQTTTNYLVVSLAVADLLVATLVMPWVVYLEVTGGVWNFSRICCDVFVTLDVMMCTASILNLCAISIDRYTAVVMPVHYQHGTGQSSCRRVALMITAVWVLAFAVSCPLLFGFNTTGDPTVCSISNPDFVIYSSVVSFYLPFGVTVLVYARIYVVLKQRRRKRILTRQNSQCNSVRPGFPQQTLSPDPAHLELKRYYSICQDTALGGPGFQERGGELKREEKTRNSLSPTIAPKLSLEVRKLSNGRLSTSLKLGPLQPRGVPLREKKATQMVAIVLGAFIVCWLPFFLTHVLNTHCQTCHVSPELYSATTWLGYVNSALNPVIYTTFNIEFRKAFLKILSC

Row | SMILES | Ratio Ki (Homo sapiens) | Ki (D(2) dopamine receptor) [nM] | Ki (D(3) dopamine receptor [1]) [nM] | Emax (D(3) dopamine receptor [2]) [%]
1 | Clc1cccc(N2CCNCC2)c1Cl | 0.69 | 137 | 197 | –
2 | COc1ccccc1N1CCN(CCCCNC(=O)c2cc3ccccc3[nH]2)CC1 | – | – | – | 8.38
3 | CCCCN1CCN(c2cccc(Cl)c2Cl)CC1 | 1.79 | 3.4 | 1.9 | –
4 | CCC(=O)NCCCCN1CCN(c2cccc(Cl)c2Cl)CC1 | 3.25 | 15.6 | 4.8 | –
5 | COc1ccccc1N1CCNCC1 | 0.3 | 680 | 2260 | –
6 | O=C(NCCCCN1CCN(c2cccc(Cl)c2Cl)CC1)c1cc2ccccc2[nH]1 | – | – | 1.4 | 16
7 | CCCN1CCN(c2cccc(Cl)c2Cl)CC1 | 0.82 | 5.2 | 6.3 | –
8 | CN1CCN(c2cccc(Cl)c2Cl)CC1 | 0.84 | 45.9 | 54.6 | –
9 | CCC(=O)NCCCCN1CCN(c2ccccc2OC)CC1 | 2.18 | 84 | 38.6 | –
10 | CCCCN1CCN(c2ccccc2OC)CC1 | 0.86 | 20.6 | 23.9 | –
11 | OCCN1CCN(c2cccc(Cl)c2Cl)CC1 | 1.75 | 63.7 | 36.3 | –
12 | CCCCNC(=O)c1cc2ccccc2[nH]1 | – | – | 21500 | –
13 | O=C(NCC[C@@H](O)CN1CCN(c2cccc(Cl)c2Cl)CC1)c1cc2ccccc2[nH]1 | – | – | – | 20.6
14 | COc1ccccc1N1CCN(C)CC1 | 0.45 | 265 | 590 | –
